From the RNAGym collection of RNA variant scans (doi:10.1126/science.aae0568)
Variants at the floor of the assay were thinned out.

B1: tRNA (parent)
chain: GUUCCGUUGGCGUAAUGGUAACGCGUCUCCCUCCUAAGGAGAAGACUGCGGGUUCGAGUCCCGUACGGAACG

Variants of: B1
Experiment: yeast fitness relative to wild type (ratio to wild type); higher = fitter; tRNA-Arg(CCU), competitive growth, 37 C, YPD
In short: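 Genotype frequency changes were the basis for Darwinian fitness relative to wild type. The frequencies came from 100-nucleotide paired-end sequencing of gene amplicons from the start population and each end population of pooled yeast strains with tRNA-Arg(CCU) gene variants at the native locus. Competition ran in YPD at 37°C for 24 hours in six replicates, genotypes needed ≥ 100 starting reads, and estimates < 0.5 were set to 0.5.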

| Variant | yeast fitness |
| --- | --- |
| A20G C24G C27U C62A C66A | ≤ 0.5 |
| A20G A37U C62A | ≤ 0.5 |
| A20G C22U A37U G41C C46A | ≤ 0.5 |
| A20C U59C | 0.749 |
| A20G A45C A70C | 0.789 |
| A20G G44A U54C | 0.712 |
| A20G C24U C46U | 0.733 |
| A20G A36U | 0.644 |
| A20G A36G | 1.01 |
| A20G C34A A42U G58A C62U G63A | 0.583 |
| A20G G56C A70U | 0.859 |
| A20C U47A G48C | 0.526 |
| A20G C24G C33A A36U | ≤ 0.5 |
| A20G G41A | 1.2 |
| A20G G41C | 1.01 |
| A20G C27G U35G | ≤ 0.5 |
| A20G A36U C55G | ≤ 0.5 |
| A20G A37G G38A C55U U59G | 0.563 |
| A20G C61A | 0.706 |
| A20G C30G G38A | ≤ 0.5 |
| A20G C31G C60G G63C | ≤ 0.5 |
| A20G C22G C27G C30U C31G G51C G63A A65G | ≤ 0.5 |
| A20G C22G C27G C30U C31G G51C C61G | ≤ 0.5 |
| A20G C66A | 0.635 |

| Variant | yeast fitness |
| --- | --- |
| A20G C24A C27A A69C | 0.591 |
| A20G C24A C27U | 0.609 |
| A20G C24U G68C | 0.573 |
| A20G C22U U53A | ≤ 0.5 |
| A20G C31G C61U | 0.659 |
| A20G G23C | 0.727 |
| A20G G23A | 0.89 |
| A20G C24G C30G | ≤ 0.5 |
| A20G C27U A37U | ≤ 0.5 |
| A20G C60G C66G A69G | 0.554 |
| A20G C31U A42U C46U U59G A65U | ≤ 0.5 |
| A20G C34G U47C | ≤ 0.5 |
| A20G A43C A57U | 0.538 |
| A20G C34G C55G U59C C60U G67U | ≤ 0.5 |
| A20G A40C A42U A43C G50A | ≤ 0.5 |
| A20G G56C | 0.61 |
| A20C U59A C62G A70C | ≤ 0.5 |
| A20G A40C A42U A43C G48A | 0.562 |
| A20G C24U C33U A43C C55A U59C | 0.539 |
| A20G C49U U53G A65G | ≤ 0.5 |
| A20G A43G A65U | 0.596 |
| A20G C33U C61G G68C | ≤ 0.5 |
| A20G C30U A45G | 0.524 |
| A20G C24U C49G G50A | ≤ 0.5 |

| Variant | yeast fitness |
| --- | --- |
| A20G A42G G58A | 0.806 |
| A20G C34A | 0.69 |
| A20G C34G A43U C66U | 0.546 |
| A20G C30A C31U A45C C55G | ≤ 0.5 |
| A20G C30A A69C | 0.752 |
| A20G C29A A65C | 0.544 |
| A20G C27U C49U A57G | ≤ 0.5 |
| A20G C60A | 0.751 |
| A20G G51C | 0.581 |
| A20G A21G C34G C61U A70C | ≤ 0.5 |
| A20G A40G A57U A65G | ≤ 0.5 |
| A20G C22A A42G | 0.557 |
| A20G C60A C61G | ≤ 0.5 |
| A20G C62U | 1.05 |
| A20G A40G G44A C46G | ≤ 0.5 |
| A20G C29U G48C G52A | ≤ 0.5 |
| A20G A43C G56A A57U | ≤ 0.5 |
| A20G C31U G41C A43C C60G | ≤ 0.5 |
| A20G C34G G41C G52A | ≤ 0.5 |
| A20G C22G C27G C30U C31G G51C C61A A69C | ≤ 0.5 |
| A20G C46U G50C C61A | 0.572 |
| A20G C34G A37C C66U | ≤ 0.5 |
| A20G G25C C33U C49A U53A G67A | ≤ 0.5 |
| A20G A21G | 0.986 |

| Variant | yeast fitness |
| --- | --- |
| A20G C31A G68A | 0.575 |
| A20G C49A | 0.655 |
| A20G A36U G68C | 0.535 |
| A20G A43C | 1.09 |
| A20G A43G | 1.07 |
| A20G A40G | 0.888 |
| A20G A36G A37U | ≤ 0.5 |
| A20G G63A A70G | 0.634 |
| A20G C31U A69C | 0.833 |
| A20G C33U G52A G63A | 0.707 |
| A20G G44A C62U | 0.628 |
| A20G A45C G50A U54G | ≤ 0.5 |
| A20G A57C C62U | ≤ 0.5 |
| A20G C34G A42C A43U | 0.604 |
| A20G G25A | 0.904 |
| A20G G25C | 0.985 |
| A20G A43G U47G G67C | ≤ 0.5 |
| A20G C31G C61G C66U A69U | 0.545 |
| A20G C24A A45C | ≤ 0.5 |
| A20G A21G C29G C46G G52A | ≤ 0.5 |
| A20G A42C A45C G67C | ≤ 0.5 |
| A20G C22A A37C A65G | ≤ 0.5 |
| A20G C24G C27U A40C | 0.532 |
| A20G C24U C31A G68C | ≤ 0.5 |

| Variant | yeast fitness |
| --- | --- |
| A20G C34G G41C | ≤ 0.5 |
| A20G A36C G48C U53C A70C | ≤ 0.5 |
| A20G C22U A43G | 0.624 |
| A20G C33G G56A A65C | ≤ 0.5 |
| A20G A65G | 0.986 |
| A20G G38A | 0.912 |
| A20G C55G C61U | 0.534 |
| A20G G48A C49G | 0.635 |
| A20C U64G | 0.746 |
| A20G G23C C31G G50A | ≤ 0.5 |
| A20G A43U G48A | 0.73 |
| A20G C27G A36G | 0.504 |
| A20G G25A C49U | 0.781 |
| A20G C27U C66U | 0.689 |
| A20G G50A U59C | 0.571 |
| A20G C34A A57U | ≤ 0.5 |
| A20G C29A C34G A42C C49G G68A | ≤ 0.5 |
| A20G C27A A40G C46G C62G | ≤ 0.5 |
| A20G | 1 |
| A20G G67A | 0.95 |
| A20G G39C A45C C49G | ≤ 0.5 |
| A20G C30A G48A U64C | ≤ 0.5 |
| A20G G67A A69U | 0.516 |
| A20G A36U C66A | 0.529 |

| Variant | yeast fitness |
| --- | --- |
| A20G A37C | 0.929 |
| A20G A37U | 0.795 |
| A20G C22G | 0.952 |
| A20C U59A A65C A70C | ≤ 0.5 |
| A20G C29G | 0.609 |
| A20G G38C A40C | 0.662 |
| A20G C31G A70G | 0.715 |
| A20G C33U | 0.798 |
| A20G C33G G56A | 0.639 |
| A20G C60A U64A C66U | ≤ 0.5 |
| A20G C27A C31A C61U | ≤ 0.5 |
| A20G C49U A69C | 0.786 |
| A20G C31U A36C C61U A65C | ≤ 0.5 |
| A20G G38A C46U A70U | 0.594 |
| A20G G23C C31U C46G | 0.526 |
| A20G A36C C49G C61G C62G | ≤ 0.5 |
| A20G G52C | 0.613 |
| A20G C24A C29G A37U G39A U47C | ≤ 0.5 |
| A20G C24U G52A A57G C66U | ≤ 0.5 |
| A20G G23C G50A | ≤ 0.5 |
| A20G A42G | 0.969 |
| A20G A42C | 1.05 |
| A20G A36U C49G | ≤ 0.5 |
| A20C U35C G51C C60G A70U | ≤ 0.5 |

| Variant | yeast fitness |
| --- | --- |
| A20G G51C G67A | 0.534 |
| A20G G38U A43C A57U | ≤ 0.5 |
| A20G A40C A42U A43C G48A C66U | 0.532 |
| A20G A37C G68A | 0.515 |
| A20G C31U A42U C46U A65C | ≤ 0.5 |
| A20G A45C A69U | 0.729 |
| A20G C22U G67U | 0.559 |
| A20G C49A A65G | 0.619 |
| A20G A37C G39A A65U A70C | ≤ 0.5 |
| A20G A21G C22U | 0.564 |
| A20G A65G A70C | 0.694 |
| A20G A37G G44A A65U | ≤ 0.5 |
| A20G C27G A42C C55A | ≤ 0.5 |
| A20G C27G U47G C62U A65U | ≤ 0.5 |
| A20G G38C A70U | 0.57 |
| A20G C46U | 0.942 |
| A20G G38A C46U | 0.883 |
| A20C U53C | 0.717 |
| A20G C46U G63A | 0.82 |
| A20G C60G G68A | ≤ 0.5 |
| A20G C27U U28G G68A | ≤ 0.5 |
| A20G C34A G58A | 0.622 |
| A20G A40G G50C A65G C66U | ≤ 0.5 |
